Reference: ChEMBL document CHEMBL1250520, “Antitumor agents. 280. Multidrug resistance-selective desmosdumotin B analogues” (2010)

Assays:
Type in all cases: functional
KB = assay: Anticancer activity against human KB cells after 3 days by SRB assay; details: 72 h, read-out: ED50 (the source's name)
Summary of the method: (§1)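 Cells seeded at 1500–7500 per well, compounds added from DMSO-diluted stock, grown 3 days in RPMI-1640 with 25mM HEPES, 0.25% sodium bicarbonate, 10% FBS and kanamycin. Attached cells fixed in cold 50% TCA, stained with 0.4% sulforhodamine B, absorbance read at 562 nm after dye solubilization. ED50 is the 50% growth-reduction concentration, averaged from at least three independent determinations.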

[1] = Anticancer activity against human KBVIN cells after 3 days by SRB assay; details: 72 h, read-out: ED50 (the source's name); summary of the method: as §1
[2] = Selectivity ratio of ED50 for human KB cells to ED50 for human KBVIN cells
Summary of the method: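 Ratio of KB ED50 to KB-VIN ED50. Both values come from a 3-day sulforhodamine B assay with absorbance read at 562 nm. Cells were seeded at 1500–7500 per well and dosed from DMSO-diluted stock. Each ED50 is the mean of at least three independent determinations.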

SMILES	EC50 (KB)	EC50 [1]	Ratio ED50 [2]
CCC1=C(O)c2c(oc(-c3cccc(C(F)(F)F)c3)cc2=O)C(CC)(CC)C1=O	35.7 µM	5.42 µM	6.6
CCC1=C(O)c2c(oc(-c3ccc(OC)c(OC)c3OC)cc2=O)C(CC)(CC)C1=O	9.4 µM	1.57 µM	6
CCC1=C(O)c2c(oc(-c3cc(C)c(C)cc3C)cc2=O)C(CC)(CC)C1=O	8.2 µM	4.37 µM	2
CCC1=C(O)c2c(oc(-c3ccc(F)cc3)cc2=O)C(CC)(CC)C1=O	33 µM	1.85 µM	18
CCC1=C(O)c2c(oc(-c3cc(OC)ccc3OC)cc2=O)C(CC)(CC)C1=O	8.8 µM	2.51 µM	4
CCC1=C(O)c2c(oc(-c3cc(C)ccc3C)cc2=O)C(CC)(CC)C1=O	14.5 µM	3.41 µM	4
CCC1=C(O)c2c(oc(-c3ccc(C(C)(C)C)cc3)cc2=O)C(CC)(CC)C1=O	29.3 µM	17.4 µM	2
CCC1=C(O)c2c(oc(-c3ccccc3C(F)(F)F)cc2=O)C(CC)(CC)C1=O	45.6 µM	43.1 µM	1
CCC1=C(O)c2c(oc(-c3ccc(O)cc3)cc2=O)C(CC)(CC)C1=O	20.6 µM	20.6 µM	1
CCC1=C(O)c2c(oc(-c3ccc(COC)cc3)cc2=O)C(CC)(CC)C1=O	> 52.4 µM	3.4 µM	15
CCC1=C(O)c2c(oc(-c3ccc(OC)c(F)c3)cc2=O)C(CC)(CC)C1=O	26.7 µM	0.1 µM	250
CCC1=C(O)c2c(oc(-c3cc(OC)cc(OC)c3)cc2=O)C(CC)(CC)C1=O	45.2 µM	3.27 µM	14
CCC1=C(O)c2c(oc(-c3cc(C)c(O)c(C)c3)cc2=O)C(CC)(CC)C1=O	18.3 µM	8.9 µM	2
CCC1=C(O)c2c(oc(-c3ccc(Br)cc3)cc2=O)C(CC)(CC)C1=O	> 48.1 µM	15.7 µM	3
CCC1=C(O)c2c(oc(-c3ccc(O)c(O)c3)cc2=O)C(CC)(CC)C1=O	10 µM	5.41 µM	2
CCC1=C(O)c2c(oc(-c3cccc(C)c3)cc2=O)C(CC)(CC)C1=O	49.7 µM	3.69 µM	14
CCC1=C(O)c2c(oc(-c3cc(C)ccc3F)cc2=O)C(CC)(CC)C1=O	47.3 µM	3.24 µM	15
CCC1=C(O)c2c(oc(-c3cc(C)c(OC)cc3C)cc2=O)C(CC)(CC)C1=O	36.6 µM	7.58 µM	5
CCC1=C(O)c2c(oc(-c3ccc(C)c(Cl)c3)cc2=O)C(CC)(CC)C1=O	39 µM	2.15 µM	18
CCC1=C(O)c2c(oc(-c3ccc(OC(F)(F)F)cc3)cc2=O)C(CC)(CC)C1=O	36.5 µM	9.95 µM	4
CCC1=C(O)c2c(oc(-c3ccc(OC)c(C)c3)cc2=O)C(CC)(CC)C1=O	28.5 µM	0.1 µM	273
CCC1=C(O)c2c(oc(-c3cc(OC)c(OC)c(OC)c3)cc2=O)C(CC)(CC)C1=O	46.7 µM	5.6 µM	8
CCC1=C(O)c2c(oc(-c3ccccc3OC)cc2=O)C(CC)(CC)C1=O	40.8 µM	3.26 µM	13
CCC1=C(O)c2c(oc(-c3ccc(C)cc3C)cc2=O)C(CC)(CC)C1=O	41.2 µM	8.52 µM	5

SMILES	EC50 (KB)	EC50 [1]	Ratio ED50 [2]
CCC1=C(O)c2c(oc(-c3ccccc3F)cc2=O)C(CC)(CC)C1=O	> 56.2 µM	3.93 µM	>14
CCC1=C(O)c2c(oc(-c3ccc(SC)cc3)cc2=O)C(CC)(CC)C1=O	> 52.1 µM	1.38 µM	>38
CCC1=C(O)c2c(oc(-c3ccc(C(C)C)cc3)cc2=O)C(CC)(CC)C1=O	8.13 µM	1.08 µM	
CCC1=C(O)c2c(oc(-c3ccc(OC)c(Cl)c3)cc2=O)C(CC)(CC)C1=O	24.9 µM	1.37 µM	18
CCC1=C(O)c2c(oc(-c3ccc(F)c(C)c3)cc2=O)C(CC)(CC)C1=O	40.5 µM	1.62 µM	24
CCC1=C(O)c2c(oc(-c3cc(C)cc(C)c3)cc2=O)C(CC)(CC)C1=O	45.5 µM	0.45 µM	100
CCC1=C(O)c2c(oc(-c3ccc(CBr)cc3)cc2=O)C(CC)(CC)C1=O	> 46.5 µM	27.9 µM	>2
CCC1=C(O)c2c(oc(-c3cccc(OC)c3)cc2=O)C(CC)(CC)C1=O	13.3 µM	1.22 µM	11
CCC1=C(O)c2c(oc(-c3ccc(O)c(C)c3C)cc2=O)C(CC)(CC)C1=O	6.5 µM	2.75 µM	2
CCOc1cccc(-c2cc(=O)c3c(o2)C(CC)(CC)C(=O)C(CC)=C3O)c1OCC	44.6 µM	31.7 µM	1.4
CCC1=C(O)c2c(oc(-c3cccc(F)c3)cc2=O)C(CC)(CC)C1=O	> 56.2 µM	3.09 µM	>18
CCC1=C(O)c2c(oc(-c3ccc(C)c(F)c3)cc2=O)C(CC)(CC)C1=O	28.1 µM	2.95 µM	10
CCC1=C(O)c2c(oc(-c3cc(Cl)c(OC)c(OC)c3)cc2=O)C(CC)(CC)C1=O	21.8 µM	8.4 µM	3
CCC1=C(O)c2c(oc(-c3cccc(C)c3C)cc2=O)C(CC)(CC)C1=O	3.1 µM	0.85 µM	4
CCC1=C(O)c2c(oc(-c3ccc(C)c(C)c3)cc2=O)C(CC)(CC)C1=O	35.5 µM	0.71 µM	50
CCC1=C(O)c2c(oc(-c3ccc(OC)c(OC)c3)cc2=O)C(CC)(CC)C1=O	14.7 µM	1 µM	15
CCC1=C(O)c2c(oc(-c3cccc(OC(F)(F)F)c3)cc2=O)C(CC)(CC)C1=O	> 47.4 µM	9.95 µM	>5
CCC1=C(O)c2c(oc(-c3ccc(OC)cc3C)cc2=O)C(CC)(CC)C1=O	20.9 µM	2.62 µM	8
CCOc1ccc(-c2cc(=O)c3c(o2)C(CC)(CC)C(=O)C(CC)=C3O)cc1	> 52.4 µM	7.54 µM	>7
CCC1=C(O)c2c(oc(-c3cccc(OC)c3OC)cc2=O)C(CC)(CC)C1=O	35.2 µM	4.02 µM	9
CCCCc1ccc(-c2cc(=O)c3c(o2)C(CC)(CC)C(=O)C(CC)=C3O)cc1	111 µM	37 µM	3
CCC1=C(O)c2c(oc(-c3ccc(OC)cc3)cc2=O)C(CC)(CC)C1=O	17.7 µM	0.68 µM	26
CCC1=C(O)c2c(oc(-c3ccc(OC)c(C)c3C)cc2=O)C(CC)(CC)C1=O	5.43 µM	0.28 µM	20
